34 compounds from the M2OR odorant receptor database can be followed below.
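Also: active if original authors judged signal statistically different from baseline.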

In this assay the target is T1, UniProt Q7TRX0.
T1 sequence (whole entry): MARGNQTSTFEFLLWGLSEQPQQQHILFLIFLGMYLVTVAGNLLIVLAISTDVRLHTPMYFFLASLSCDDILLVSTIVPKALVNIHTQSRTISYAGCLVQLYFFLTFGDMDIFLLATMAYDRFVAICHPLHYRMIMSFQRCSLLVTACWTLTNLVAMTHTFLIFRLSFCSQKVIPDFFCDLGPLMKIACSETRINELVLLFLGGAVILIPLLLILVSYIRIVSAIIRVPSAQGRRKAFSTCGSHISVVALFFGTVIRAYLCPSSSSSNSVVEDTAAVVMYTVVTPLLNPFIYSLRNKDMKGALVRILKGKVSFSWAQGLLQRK
Conditions: stereoisomer not certain. Summed up:
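Whether a receptor–molecule pair is responsive (active) rests on the original authors' judgment that its measured signal was statistically different from baseline. Pairs without that judgment are non-responsive (inactive). Sources used varied assay methods, commonly transient luciferase assays in mammalian cell lines.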
As for `Cc1ccc2c(c1)OCC(=O)CO2`, the “odorant receptor agonist call” value was “inactive”.

For the compound `Cc1occc1SSc1ccoc1C`, the “odorant receptor agonist call” value is “inactive”.

Take `CCC=CCCC=CC=O`: the “odorant receptor agonist call” value is “inactive”.

`CCSCC`: the “odorant receptor agonist call” value is “inactive”.

As for `C=CC(=O)CCCCC`, the “odorant receptor agonist call” value was “inactive”.

Regarding `CCCCCCC=CC=O`, the “odorant receptor agonist call” value was “inactive”.

Consider `CCCC=O`, for which the “odorant receptor agonist call” value was “inactive”.

Take `C=CC(=C)CCC=C(C)CCC=C(C)C`: the “odorant receptor agonist call” value is “inactive”.

Turning to `CC(C)=CCCC(C)=CCOC(=O)C(C)C`, the “odorant receptor agonist call” value was “inactive”.

`C=C(CC)CCCC(C)(C)O`: the “odorant receptor agonist call” value was “inactive”.

In the case of `CC1CC=CCCCCCCCCCC(=O)C1` (centres undefined), the “odorant receptor agonist call” value was “inactive”.

`CCCCCCCCC=CC=O`: the “odorant receptor agonist call” value is “inactive”.

For `C=CC(=C)CCC=C(C)C`, the “odorant receptor agonist call” value was “inactive”.

Regarding `C1CCOCC1`, the “odorant receptor agonist call” value was “inactive”.

Regarding `CCCCCOC(=O)CCC`, the “odorant receptor agonist call” value was “inactive”.

Turning to `CCC=CCCCCC=O`, the “odorant receptor agonist call” value was “inactive”.

On to `CCCC(C)C(=O)OCC` (centres undefined), for which the “odorant receptor agonist call” value was “inactive”.

As to `CCc1occc(=O)c1O`, the “odorant receptor agonist call” value was “inactive”.

With `CCCCCC(C=O)=Cc1ccccc1`, the “odorant receptor agonist call” value is “inactive”.

On to `CC(C)CS`, for which the “odorant receptor agonist call” value is “inactive”.

Consider `CCCCCCC(C=O)=Cc1ccccc1`, for which the “odorant receptor agonist call” value is “inactive”.

With `CC(CC=O)CCCC(C)(C)O` (centres undefined), the “odorant receptor agonist call” value was “inactive”.

As to `CC1(C)CC(=O)CC(=O)C1`, the “odorant receptor agonist call” value is “inactive”.

With `c1ccc2ncccc2c1`, the “odorant receptor agonist call” value is “inactive”.

`CCSSCC`: the “odorant receptor agonist call” value was “inactive”.

As for `CCCCCCCCCCCO`, the “odorant receptor agonist call” value is “inactive”.

For `CCCCCCCOC(=O)C(C)C`, the “odorant receptor agonist call” value is “inactive”.

`CCCCC=O`: the “odorant receptor agonist call” value is “inactive”.

In the case of `CCCCCCC(C)O` (centres undefined), the “odorant receptor agonist call” value was “inactive”.

For `CCCCCCC(=O)OCCCC`, the “odorant receptor agonist call” value was “inactive”.

As for `CCCCCOC(=O)CC`, the “odorant receptor agonist call” value is “inactive”.

With `COc1ccccc1`, the “odorant receptor agonist call” value is “inactive”.

Regarding `CCCCCC(C)O` (centres undefined), the “odorant receptor agonist call” value was “inactive”.

For the compound `CCc1ccccc1O`, the “odorant receptor agonist call” value is “inactive”.
